Data set [1] deals with Staphylococcus aureus. Kind of data set: Antibacterial activity against methicillin-sensitive Staphylococcus aureus assessed as growth inhibition by agar dilution assay. In kind it is functional. Put shortly:
(§1)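 Agar dilution MIC per CLSI (aerobic and anaerobic methods); compounds dissolved in DMSO, reference antibiotics in sterile water. MIC taken as lowest concentration with no visible growth; determined at least twice on separate days, higher value reported. Clinical isolate ranges summarized as MIC50/MIC90.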
Background: In agar dilution, organisms are placed on agar that contains the substance at set levels.

Data set [2] relates to Escherichia coli. Briefly: Antibacterial activity against Escherichia coli assessed as growth inhibition at <0.256 mg/ml by agar dilution assay. In kind it is functional, organism-based.
Data set [3] deals with Staphylococcus aureus. Briefly: In vivo antibacterial activity against Staphylococcus aureus in New zealand rabbit keratitis model assessed as suppression of corneal edema at 4.3 mg/ml administered topically every 4 hrs for four doses every day for 10 days starting 24 hrs post-infection by slit lamp biomicroscopy. Type of data set: functional, organism-based. Conditions: Cornea. Put shortly:
(§2)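 NZW rabbits (2.0−3.0 kg), anesthetized with iv sodium pentobarbital 30 mg/kg, given intracorneal S. aureus (about 7.5 × 10^6 CFU) from an overnight LB culture. Starting 24 h post-infection, 30 μL drops applied topically per eye every 4 h, four doses daily (8 a.m.–8 p.m.), for 10 days, masked. Test compound in PEG–water (1:1). Slit-lamp biomicroscopy before and after.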

The target of another data set is T1, DNA topoisomerase 1 (Homo sapiens, UniProt P11387).
T1 sequence (P11387 whole entry): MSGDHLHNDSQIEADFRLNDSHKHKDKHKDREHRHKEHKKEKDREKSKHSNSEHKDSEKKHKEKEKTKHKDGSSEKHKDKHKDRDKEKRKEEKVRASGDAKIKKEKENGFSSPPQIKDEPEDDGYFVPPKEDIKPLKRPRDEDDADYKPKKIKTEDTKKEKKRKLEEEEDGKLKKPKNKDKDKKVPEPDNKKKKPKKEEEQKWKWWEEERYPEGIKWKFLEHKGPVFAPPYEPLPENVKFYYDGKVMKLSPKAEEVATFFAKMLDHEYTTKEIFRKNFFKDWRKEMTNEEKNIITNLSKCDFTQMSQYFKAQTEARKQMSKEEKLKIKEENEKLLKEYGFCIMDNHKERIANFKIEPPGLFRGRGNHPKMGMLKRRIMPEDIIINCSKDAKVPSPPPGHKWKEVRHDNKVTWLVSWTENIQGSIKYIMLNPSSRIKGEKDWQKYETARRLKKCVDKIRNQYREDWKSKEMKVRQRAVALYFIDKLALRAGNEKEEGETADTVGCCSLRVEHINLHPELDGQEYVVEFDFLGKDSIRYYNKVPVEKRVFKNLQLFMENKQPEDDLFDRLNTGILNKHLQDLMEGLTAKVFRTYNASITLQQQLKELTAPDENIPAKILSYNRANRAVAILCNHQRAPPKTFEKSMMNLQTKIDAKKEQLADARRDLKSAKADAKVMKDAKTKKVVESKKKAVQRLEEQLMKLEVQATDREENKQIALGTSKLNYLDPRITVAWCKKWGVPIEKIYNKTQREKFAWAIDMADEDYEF
Kind of data set: Inhibition of human topoisomerase 1-mediated pHOT-1 DNA relaxation at 10 to 150 uM treated with pHOT-1 substrate for 15 mins prior to enzyme addition for 30 mins by agarose gel electrophoresis. Conditions: 0.5 h.

The test system of the next data set is Bacillus cereus. Briefly: Antibacterial activity against Bacillus cereus ATCC 10231 assessed as growth inhibition by agar dilution assay. Type of data set: functional.
Data set [4] concerns Staphylococcus epidermidis. Kind of data set: Antibacterial activity against methicillin-resistant Staphylococcus epidermidis assessed as growth inhibition by agar dilution assay. Type of data set: functional. Put shortly:
(§3)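 CLSI agar dilution MIC against aerobic and anaerobic strains. Test compounds were dissolved in DMSO and reference antibiotics in sterile water. MIC was taken as the lowest concentration showing no bacterial growth. Each MIC was determined at least twice on separate days, and the higher value was reported. E. coli PQ 37 was cultured in LA medium.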

For another data set, the system named is Mus musculus. Briefly: In vivo acute toxicity in Kunming mouse assessed as mortality at 100 mg/kg, iv administered as single dose measured within 7 days. Type of data set: organism-based. Further details: dose 100 mg/kg, route intravenous. Conditions: 168 h. Put shortly:
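Male and female adult Kunming mice (18−22 g) received a single intravenous injection at various doses (n = 10 per group, 200 μL per mouse). Compound was given in polyethylene glycol−water (1:1, v/v), and controls received vehicle alone. Mortality was recorded for 7 days. LD50 was estimated by probit analysis.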

The test system of the next data set is Enterococcus faecium. Briefly: Antibacterial activity against vancomycin-sensitive Enterococcus faecium assessed as growth inhibition by agar dilution assay. In kind it is functional.
The next data set deals with Streptococcus pneumoniae. Kind of data set: Antibacterial activity against Streptococcus pneumoniae assessed as growth inhibition by agar dilution assay. Type of data set: functional. Put shortly: as §1
For data set [5], the system named is Staphylococcus aureus. Kind of data set: In vivo antibacterial activity against Staphylococcus aureus in New zealand rabbit keratitis model assessed as suppression of conjuctival congestion, conjuctival chemosis, infiltration, operative ulcer area and depth at 4.3 mg/ml administered topically every 4 hrs for four doses every day for 10 days starting 24 hrs post-infection by slit lamp biomicroscopy. Type of data set: functional, organism-based. Put shortly:
as §2

For data set [6], the target named is T2, DNA topoisomerase 1 (Escherichia coli (strain K12)) (UniProt P06612).
T2 sequence (whole entry): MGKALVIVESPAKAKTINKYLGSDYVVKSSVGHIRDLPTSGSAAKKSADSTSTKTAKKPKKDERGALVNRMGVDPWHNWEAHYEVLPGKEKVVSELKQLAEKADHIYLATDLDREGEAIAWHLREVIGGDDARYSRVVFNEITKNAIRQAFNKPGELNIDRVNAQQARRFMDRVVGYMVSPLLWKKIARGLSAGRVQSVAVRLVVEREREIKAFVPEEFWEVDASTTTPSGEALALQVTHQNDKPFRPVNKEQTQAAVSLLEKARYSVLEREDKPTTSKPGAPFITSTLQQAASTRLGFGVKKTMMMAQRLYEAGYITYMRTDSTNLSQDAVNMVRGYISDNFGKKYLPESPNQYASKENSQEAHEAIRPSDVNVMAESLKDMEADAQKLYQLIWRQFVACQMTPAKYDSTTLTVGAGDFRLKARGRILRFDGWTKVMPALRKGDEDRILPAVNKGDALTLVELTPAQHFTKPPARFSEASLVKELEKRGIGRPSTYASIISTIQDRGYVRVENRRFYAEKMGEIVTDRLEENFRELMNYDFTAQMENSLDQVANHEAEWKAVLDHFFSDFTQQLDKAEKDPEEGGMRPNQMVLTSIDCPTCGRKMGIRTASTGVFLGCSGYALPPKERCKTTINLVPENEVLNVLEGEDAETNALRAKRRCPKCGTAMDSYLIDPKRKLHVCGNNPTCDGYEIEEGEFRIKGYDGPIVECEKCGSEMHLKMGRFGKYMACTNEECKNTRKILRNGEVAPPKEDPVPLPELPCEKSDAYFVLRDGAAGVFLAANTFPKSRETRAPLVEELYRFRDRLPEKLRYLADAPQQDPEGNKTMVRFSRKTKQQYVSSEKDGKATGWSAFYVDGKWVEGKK
Kind of data set: Inhibition of Escherichia coli topoisomerase 1-mediated pHOT-1 DNA relaxation at >90 uM treated with pHOT-1 substrate for 15 mins prior to enzyme addition for 30 mins by agarose gel electrophoresis.

Data set [7] relates to Staphylococcus aureus. Briefly: microbe, parasite or virus in culture. In kind it is functional. Conditions: ATCC 6538.
Data set [8] concerns Escherichia coli. Kind of data set: Antibacterial activity against Escherichia coli PQ 37 harboring OM permeability barrier mutant assessed as growth inhibition by agar dilution assay. Type of data set: functional. Put shortly:
as §3

Data on one compound can be found in ChEMBL document CHEMBL3259660, “Haloemodin as novel antibacterial agent inhibiting DNA gyrase and bacterial topoisomerase I” (J Med Chem, 2014).

In brackets after ≈: the same amount, converted by molar mass. Activity calls are given as the source filed them. No cut-off for these calls is given here.

Take `Cc1cc(O)c2c(c1)C(=O)c1c(I)c(O)c(I)c(O)c1C2=O`: the MIC with Staphylococcus aureus [1] was determined as 8 mg/L (≈ 15.3 µM); with Bacillus cereus, 4 mg/L (≈ 7.66 µM); in data set [4] it was 4 mg/L (≈ 7.66 µM); with Enterococcus faecium, 16 mg/L (≈ 30.6 µM); in the data set on Streptococcus pneumoniae, 32 mg/L (≈ 61.3 µM); against Staphylococcus aureus [7], 2 mg/L (≈ 3.83 µM). In addition, the MIC in the data set on Escherichia coli [8] is 8 mg/L (≈ 15.3 µM). Also, the “growth inhibition (GI)” value in the data set with Escherichia coli [2] is “inactive”. Moreover, the inhibition result (in the data set on Staphylococcus aureus [3]; in the data set with Staphylococcus aureus [5]; in data set [6]) was “Active” throughout. The “inhibition (INH)” value against DNA topoisomerase 1 is “Not Active”. Further, the Activity entry in the data set with Mus musculus is on record as “Non-toxic”.
